{"source": "ChEMBL document CHEMBL5537190", "about": "“Development of Potent and Selective Monoacylglycerol Lipase Inhibitors. SARs, Structural Analysis, and Biological Characterization” (J Med Chem, 2024)", "key": {"[1]": {"biological_target": "Kappa-type opioid receptor (Homo sapiens) (UniProt P41145)", "sequence (P41145 whole entry)": "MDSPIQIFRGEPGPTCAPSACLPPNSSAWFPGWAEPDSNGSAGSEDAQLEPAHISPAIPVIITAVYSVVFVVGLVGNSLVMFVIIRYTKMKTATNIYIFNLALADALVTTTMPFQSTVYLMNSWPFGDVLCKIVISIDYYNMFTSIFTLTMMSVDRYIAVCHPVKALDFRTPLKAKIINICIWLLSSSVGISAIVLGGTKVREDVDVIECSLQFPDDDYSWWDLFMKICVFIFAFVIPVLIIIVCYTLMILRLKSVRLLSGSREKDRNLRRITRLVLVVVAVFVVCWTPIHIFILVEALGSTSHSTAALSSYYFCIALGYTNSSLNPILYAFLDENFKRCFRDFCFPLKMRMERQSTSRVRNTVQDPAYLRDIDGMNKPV", "test": "Agonist activity at human KOP at 10 uM relative to control", "assay_type": "functional", "settings": "filed as agonist"}, "[2]": {"biological_target": "Cannabinoid receptor 1 (Homo sapiens) (UniProt P21554)", "sequence (P21554 whole entry)": "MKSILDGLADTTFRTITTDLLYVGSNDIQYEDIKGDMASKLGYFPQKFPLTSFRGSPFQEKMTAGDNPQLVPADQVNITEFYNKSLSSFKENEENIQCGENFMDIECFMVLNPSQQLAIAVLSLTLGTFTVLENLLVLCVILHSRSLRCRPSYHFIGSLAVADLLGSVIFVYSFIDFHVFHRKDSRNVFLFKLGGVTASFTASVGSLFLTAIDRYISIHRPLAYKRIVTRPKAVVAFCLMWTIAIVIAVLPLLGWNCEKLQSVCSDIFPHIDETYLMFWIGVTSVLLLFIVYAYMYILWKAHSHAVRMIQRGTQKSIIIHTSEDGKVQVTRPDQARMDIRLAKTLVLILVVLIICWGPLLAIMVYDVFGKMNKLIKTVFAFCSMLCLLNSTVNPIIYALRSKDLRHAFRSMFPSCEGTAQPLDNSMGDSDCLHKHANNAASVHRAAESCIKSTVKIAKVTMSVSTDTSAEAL", "test": "Agonist activity at CB1 receptor (unknown origin) at 10 uM", "assay_type": "functional"}, "[3]": {"biological_target": "T1, Monoglyceride lipase (Mus musculus) (UniProt O35678)", "T1 sequence (whole entry)": "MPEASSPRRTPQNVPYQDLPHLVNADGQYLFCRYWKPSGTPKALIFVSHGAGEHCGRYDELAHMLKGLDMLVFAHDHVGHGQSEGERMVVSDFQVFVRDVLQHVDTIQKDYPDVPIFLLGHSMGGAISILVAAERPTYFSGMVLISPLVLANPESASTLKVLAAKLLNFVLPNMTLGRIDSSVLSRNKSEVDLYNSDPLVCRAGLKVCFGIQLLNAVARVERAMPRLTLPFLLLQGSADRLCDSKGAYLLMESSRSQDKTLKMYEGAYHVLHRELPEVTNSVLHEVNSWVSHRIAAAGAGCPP", "test": "In-vivo inhibition of mouse MAGL assessed as effect on OEA level in brain at 5 mg/kg, ip measured after 1 hr by LC-MS/MS analysis", "assay_type": "functional, organism-based", "summary_of_the_method": "(§1)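 Adult male mice received 5 mg/kg i.p. (n = 3/group), DMSO vehicle. Killed at 1 h. Half-brains used for lipid analysis by LC-MS; the other half homogenised for MAGL activity assay. Compared with vehicle by two-tailed t-test.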"}, "[4]": {"biological_target": "T1, Monoglyceride lipase (Mus musculus)", "test": "In-vivo inhibition of mouse MAGL assessed as effect on AEA level in brain at 5 mg/kg, ip measured after 1 hr by LC-MS/MS analysis", "assay_type": "functional, organism-based", "summary_of_the_method": "as §1"}, "[5]": {"biological_target": "T1, Monoglyceride lipase (Mus musculus)", "test": "In-vivo inhibition of ip dosed mouse MAGL assessed as increase in 2-Ag level measured after 1 hr by LC-MS/MS analysis", "assay_type": "functional, organism-based", "settings": "dose 0.2-20 mg/kg", "summary_of_the_method": "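Adult male mice dosed i.p. at 0.2, 1, 5 or 20 mg/kg (n = 3/group), vehicle DMSO or PEG/Tween (4:1). Killed at 1 h; brains halved and frozen. One half for 2-AG by LC-MS, the other for MAGL assay on homogenate. t-test against vehicle; two-way ANOVA with Bonferroni post-test.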"}, "[6]": {"biological_target": "T1, Monoglyceride lipase (Mus musculus)", "test": "In-vivo inhibition of mouse MAGL assessed as effect on oleic level in brain at 5 mg/kg, ip measured after 1 hr by LC-MS/MS analysis", "assay_type": "functional, organism-based", "summary_of_the_method": "as §1"}, "[7]": {"biological_target": "T2, Monoacylglycerol lipase ABHD6 (Mus musculus) (UniProt Q8R2Y0)", "T2 sequence (whole entry)": "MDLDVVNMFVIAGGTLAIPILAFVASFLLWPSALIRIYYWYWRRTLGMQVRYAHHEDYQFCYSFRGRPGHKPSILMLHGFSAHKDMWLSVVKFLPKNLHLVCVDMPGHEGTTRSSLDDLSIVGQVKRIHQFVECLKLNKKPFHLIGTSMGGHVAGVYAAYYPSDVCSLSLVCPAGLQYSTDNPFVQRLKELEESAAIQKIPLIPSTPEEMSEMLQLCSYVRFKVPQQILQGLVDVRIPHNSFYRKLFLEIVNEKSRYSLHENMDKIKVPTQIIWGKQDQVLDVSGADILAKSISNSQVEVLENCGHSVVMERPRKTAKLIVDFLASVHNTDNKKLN", "test": "Binding affinity to mouse brain ABHD6 at 0.1 to 1 uM incubated for 30 mins in presence of MB064 by ABPP assay", "assay_type": "tissue-based", "settings": "dose 0.1-1 µM", "summary_of_the_method": "(§2)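 Male C57Bl/6J mouse brain (27 weeks) homogenised; membrane and cytosol fractions separated and diluted to 2.0 mg/mL. Samples incubated with compound (0.1 or 1 µM final) or 2.5% DMSO for 30 min at RT. Probes MB064 and FP-Bodipy (100 nM each) added for 10 min. SDS-PAGE with in-gel fluorescence; Coomassie staining as loading control.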"}, "[8]": {"biological_target": "T1, Monoglyceride lipase (Mus musculus)", "test": "In-vivo inhibition of mouse MAGL assessed as decrease in arachidonic acid level in brain at 5 mg/kg, ip measured after 1 hr by LC-MS/MS analysis", "assay_type": "functional, organism-based", "summary_of_the_method": "as §1"}, "[9]": {"biological_target": "T1, Monoglyceride lipase (Mus musculus)", "test": "In-vivo inhibition of mouse MAGL assessed as effect on palmitic level in brain at 5 mg/kg, ip measured after 1 hr by LC-MS/MS analysis", "assay_type": "functional, organism-based", "summary_of_the_method": "as §1"}, "[10]": {"biological_target": "T3, Lysophosphatidylserine lipase ABHD12 (Mus musculus) (UniProt Q99LR1)", "T3 sequence (whole entry)": "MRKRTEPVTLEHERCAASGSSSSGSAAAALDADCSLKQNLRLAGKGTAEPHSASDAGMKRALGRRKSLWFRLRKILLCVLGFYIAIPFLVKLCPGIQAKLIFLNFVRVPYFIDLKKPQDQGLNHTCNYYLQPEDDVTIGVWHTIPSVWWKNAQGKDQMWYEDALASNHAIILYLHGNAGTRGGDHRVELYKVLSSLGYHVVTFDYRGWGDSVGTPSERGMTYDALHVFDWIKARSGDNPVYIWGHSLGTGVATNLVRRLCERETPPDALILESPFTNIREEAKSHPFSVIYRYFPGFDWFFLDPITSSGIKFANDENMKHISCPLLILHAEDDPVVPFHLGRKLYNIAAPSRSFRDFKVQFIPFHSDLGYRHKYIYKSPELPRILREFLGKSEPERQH", "test": "Binding affinity to mouse brain ABHD12 at 0.1 to 1 uM incubated for 30 mins in presence of g MB064 by ABPP assay", "assay_type": "tissue-based", "settings": "dose 0.1-1 µM", "summary_of_the_method": "as §2"}, "[11]": {"biological_target": "T1, Monoglyceride lipase (Mus musculus)", "test": "In-vivo inhibition of MAGL activity in brain of mouse at 5 mg/kg, ip measured after 1 hrs by LC-MS analysis", "assay_type": "functional, organism-based", "summary_of_the_method": "as §1"}, "[12]": {"biological_target": "Acyl-protein thioesterase 2 (Mus musculus) (UniProt Q9WTL7)", "sequence (Q9WTL7 whole entry)": "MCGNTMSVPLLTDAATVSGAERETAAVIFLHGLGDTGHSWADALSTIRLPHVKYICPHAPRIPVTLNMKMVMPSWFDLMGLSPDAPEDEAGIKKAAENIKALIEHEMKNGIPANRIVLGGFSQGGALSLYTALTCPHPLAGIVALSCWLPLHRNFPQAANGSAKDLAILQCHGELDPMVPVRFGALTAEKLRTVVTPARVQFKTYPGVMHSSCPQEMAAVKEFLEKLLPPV", "test": "Binding affinity to mouse brain LYPLA2 at 0.1 to 1 uM incubated for 30 mins in presence of MB064 by ABPP assay", "assay_type": "tissue-based", "settings": "dose 0.1-1 µM", "summary_of_the_method": "as §2"}, "[13]": {"biological_target": "T1, Monoglyceride lipase (Mus musculus)", "test": "In-vivo inhibition of mouse MAGL assessed as fold increase in 2-AG content in brain at 5 mg/kg, ip measured after 1 hr by LC-MS/MS analysis", "assay_type": "functional, organism-based", "summary_of_the_method": "as §1"}, "[14]": {"biological_target": "T1, Monoglyceride lipase (Mus musculus)", "test": "In-vivo inhibition of mouse MAGL assessed as effect on docosahexaenoic level in brain at 5 mg/kg, ip measured after 1 hr by LC-MS/MS analysis", "assay_type": "functional, organism-based", "summary_of_the_method": "as §1"}, "[15]": {"biological_target": "T1, Monoglyceride lipase (Mus musculus)", "test": "In-vivo inhibition of mouse MAGL assessed as effect on stearic level in brain at 5 mg/kg, ip measured after 1 hr by LC-MS/MS analysis", "assay_type": "functional, organism-based", "summary_of_the_method": "as §1"}, "[16]": {"biological_target": "T4, Monoglyceride lipase (Rattus norvegicus) (UniProt Q8R431)", "T4 sequence (whole entry)": "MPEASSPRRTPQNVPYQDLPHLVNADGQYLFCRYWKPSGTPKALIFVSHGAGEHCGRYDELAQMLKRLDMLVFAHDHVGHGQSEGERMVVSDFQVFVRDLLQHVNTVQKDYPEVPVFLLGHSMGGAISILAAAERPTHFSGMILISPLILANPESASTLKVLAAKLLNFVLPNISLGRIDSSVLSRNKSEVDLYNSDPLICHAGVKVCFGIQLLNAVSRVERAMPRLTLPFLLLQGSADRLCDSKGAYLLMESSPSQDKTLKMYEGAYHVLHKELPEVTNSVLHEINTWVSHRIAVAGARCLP", "test": "Irreversible inhibition of rat MAGL expressed in human HeLa cells incubated for 60 mins", "assay_type": "cell-based", "summary_of_the_method": "(§3)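 Homogenates of HeLa cells overexpressing wild-type rat MAGL, in 50 mM Tris-HCl pH 8.0 with 0.5 mg/mL fatty-acid-free BSA, 37 °C; 2-OG substrate 10 µM final, oleic acid by LC/MS. Time course: preincubation for varied times, then 30 min with substrate. Dilution: enzyme concentrated 100-fold, preincubated 20 min with 10× IC50-equivalent compound or 1% DMSO, diluted 100-fold into substrate buffer, product followed over 60 min (n = 3).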"}, "Cannabinoid receptor 2": {"biological_target": "Cannabinoid receptor 2 (Homo sapiens, UniProt P34972)", "sequence (P34972 whole entry)": "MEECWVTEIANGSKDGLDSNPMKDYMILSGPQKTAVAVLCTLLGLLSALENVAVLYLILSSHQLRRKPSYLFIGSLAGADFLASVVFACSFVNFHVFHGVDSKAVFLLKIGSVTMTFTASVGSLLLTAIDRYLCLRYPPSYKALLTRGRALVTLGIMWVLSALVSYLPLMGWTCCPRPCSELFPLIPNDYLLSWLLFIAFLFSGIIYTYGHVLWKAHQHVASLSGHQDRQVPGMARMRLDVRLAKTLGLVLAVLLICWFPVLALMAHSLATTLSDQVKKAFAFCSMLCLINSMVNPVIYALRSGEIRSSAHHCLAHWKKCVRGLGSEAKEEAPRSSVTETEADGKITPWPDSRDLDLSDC", "test": "Agonist activity at human CB2 receptor at 10 uM by TR-FRET assay", "assay_type": "functional"}, "[17]": {"biological_target": "T4, Monoglyceride lipase (Rattus norvegicus)", "test": "Inhibition of wild type rat MAGL expressed in human HeLa cells", "assay_type": "cell-based", "settings": "time 10.0 min, TDE = time-dependent effect", "summary_of_the_method": "as §3"}, "[18]": {"biological_target": "T1, Monoglyceride lipase (Mus musculus)", "test": "In-vivo inhibition of mouse MAGL assessed as effect on PEA level in brain at 5 mg/kg, ip measured after 1 hr by LC-MS/MS analysis", "assay_type": "functional, organism-based", "summary_of_the_method": "as §1"}}, "note": "Active and inactive are the calls of the source. The rule behind the calls is not given here.", "data": [{"smiles": "O=C1[C@H](c2ccc(F)cc2)[C@@H](c2ccc3c(c2)OCO3)N1C1CCN(C(=O)n2nnc3ccccc32)CC1", "note": "(racemic)", "values": [{"measurement": "Activity", "setting": "[1]", "value": 73, "unit": "%"}, {"measurement": "Activity", "setting": "[2]", "value": "inactive"}, {"measurement": "inhibition", "setting": "[3]", "value": "Dose-Dependent Effect"}, {"measurement": "inhibition", "setting": "[4]", "value": "Dose-Dependent Effect"}, {"measurement": "inhibition", "setting": "[5]", "value": "Dose-Dependent Effect"}, {"measurement": "inhibition", "setting": "[6]", "value": "Active"}, {"measurement": "Activity", "setting": "[7]", "value": "Active"}, {"measurement": "inhibition", "setting": "[8]", "value": "Active"}, {"measurement": "inhibition", "setting": "[9]", "value": "Active"}, {"measurement": "Activity", "setting": "[10]", "value": "Active"}, {"measurement": "inhibition", "setting": "[11]", "value": 50, "unit": "%"}, {"measurement": "Activity", "setting": "[12]", "value": "Active"}, {"measurement": "fold change (FC)", "setting": "[13]", "value": "> 40"}, {"measurement": "inhibition", "setting": "[14]", "value": "Active"}, {"measurement": "inhibition", "setting": "[15]", "value": "Active"}, {"measurement": "inhibition", "setting": "[16]", "value": "Active"}, {"measurement": "Activity", "setting": "Cannabinoid receptor 2", "value": "inactive"}, {"measurement": "inhibition", "setting": "[17]", "value": "Tde"}, {"measurement": "inhibition", "setting": "[18]", "value": "Dose-Dependent Effect"}]}, {"smiles": "O=C(Oc1ccc([N+](=O)[O-])cc1)N1CCC(C(O)(c2ccc3c(c2)OCO3)c2ccc3c(c2)OCO3)CC1", "values": [{"measurement": "inhibition", "setting": "[5]", "value": "Dose-Dependent Effect"}]}]}
